Experimental data taken from publication PMC4497517 (Proteins, 2009).
pIC50: −log10 of the molar value. “Also recorded” adds a separate entry of the source. Where a SMILES comes first, the peptide text is derived from it.

Key:
cdk2/cyclin E complex [1] = target: T1, cdk2/cyclin E complex (Homo sapiens, UniProt P24941); test: Phosphorylation of RNAPII CTD; format: biochemical
Outline: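 C81 cell lysate was fractionated on Superose 6 size exclusion, and cdk2 fractions 28–32 were pooled with test peptide (0.01, 0.1, 1, 10 μM). Cyclin E was immunoprecipitated overnight at 4°C (1 μg antibody, ~100 ng active cdk2/cyclin E), captured on protein A/G beads and washed. Kinase reaction: 20 μl, 1 hr, 37°C, GST-CTD substrate, (γ-32P) ATP. Products run on 4–20% Tris-glycine gel, dried, 32P bands counted by phosphorimager.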

cdk2 = settings: cited from earlier work
cdk2 K178A = settings: cited from earlier work
[2] = tested on: RNA polymerase II (RNAPII) serine 5; settings: by disrupting cdk2/cyclin E complex formation; cited from earlier work
cdk2/cyclin E complex [3] = target: T1, cdk2/cyclin E complex; settings: cited from earlier work
cdk2 Y180A = settings: cited from earlier work
cdk2 R126A = settings: alanine mutation experiment; cited from earlier work

Row | Compound | pIC50 (cdk2/cyclin E complex [1]) | Interaction with cdk2 (cdk2) | Binding affinity to mutant (cdk2 K178A) | Inhibition of phosphorylation of serine 5 of RNAPII [2] | Disruption of cdk2/cyclin E complex (cdk2/cyclin E complex [3]) | Binding affinity to mutant (cdk2 Y180A) | Effect of R126A mutation on peptide binding (cdk2 R126A)
1 | CC(C)C[C@H](NC(=O)[C@H](C)NC(=O)[C@H](C)NC(=O)[C@@H](N)CC(C)C)C(=O)N[C@@H](CO)C(=O)O [LAALS] (H-LAALS-OH) | 5.37 |  |  |  |  |  | 
2 | TAALS |  | interacts directly with cdk2 | dramatic reduction in their binding affinity | inhibits the phosphorylation of serine 5 of RNA polymerase II (RNAPII) | disrupts the cdk2/cyclin E complex; also recorded: succeeded in partially breaking the cdk2/cyclin E complex | dramatic reduction in their binding affinity | does not participate significantly in the peptide binding; also recorded: does not affect the binding of peptide TAALS
